From ChEMBL document CHEMBL1148606 (J Med Chem, 2006)

What was measured:
Type in all cases: cell-based
[1] = target: T1, Adenosine receptor A3 (Homo sapiens, UniProt P0DMS8); assay: Displacement of [125I]AB-MECA from human adenosine A3 receptor transfected in CHO cells
T1 sequence (P0DMS8 whole entry): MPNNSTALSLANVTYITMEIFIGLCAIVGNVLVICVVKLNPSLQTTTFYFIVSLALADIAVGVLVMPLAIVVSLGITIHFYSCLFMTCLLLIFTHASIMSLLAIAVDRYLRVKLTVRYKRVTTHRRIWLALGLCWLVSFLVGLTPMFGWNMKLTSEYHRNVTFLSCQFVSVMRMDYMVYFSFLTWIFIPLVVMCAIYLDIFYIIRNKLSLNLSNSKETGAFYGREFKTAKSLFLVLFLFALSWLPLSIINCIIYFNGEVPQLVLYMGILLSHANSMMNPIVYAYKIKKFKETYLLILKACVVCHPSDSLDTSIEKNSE

[2] = target: T2, Adenosine receptor A2a (Homo sapiens, UniProt P29274); assay: Displacement of [3H]CGS-21680 from human adenosine A2A receptor transfected in HEK293 cells
T2 sequence (P29274 whole entry): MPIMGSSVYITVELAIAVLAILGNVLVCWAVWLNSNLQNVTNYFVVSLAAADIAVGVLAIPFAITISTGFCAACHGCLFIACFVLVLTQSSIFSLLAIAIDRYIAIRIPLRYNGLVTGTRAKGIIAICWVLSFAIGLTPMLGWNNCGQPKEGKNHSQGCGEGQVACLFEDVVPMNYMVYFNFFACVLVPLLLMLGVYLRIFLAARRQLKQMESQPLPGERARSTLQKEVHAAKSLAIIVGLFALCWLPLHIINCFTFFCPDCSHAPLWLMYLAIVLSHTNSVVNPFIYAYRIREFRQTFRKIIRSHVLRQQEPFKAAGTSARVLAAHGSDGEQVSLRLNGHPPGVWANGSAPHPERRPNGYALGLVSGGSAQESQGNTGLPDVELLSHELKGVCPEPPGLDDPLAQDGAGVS
How it was run: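 Membranes (20 µg/tube) from HEK-293 cells stably expressing human A2A receptor, incubated with 15 nM [3H]CGS21680 at 25 °C for 60 min in 50 mM Tris·HCl pH 7.4 with 10 mM MgCl2. Nonspecific binding defined with 10 µM NECA. Terminated by filtration through GF/B filters.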

[3] = target: T3, Adenosine receptor A1 (Homo sapiens, UniProt P30542); assay: Displacement of [3H]R-PIA from human adenosine A1 receptor transfected in CHO cells
T3 sequence (P30542 whole entry): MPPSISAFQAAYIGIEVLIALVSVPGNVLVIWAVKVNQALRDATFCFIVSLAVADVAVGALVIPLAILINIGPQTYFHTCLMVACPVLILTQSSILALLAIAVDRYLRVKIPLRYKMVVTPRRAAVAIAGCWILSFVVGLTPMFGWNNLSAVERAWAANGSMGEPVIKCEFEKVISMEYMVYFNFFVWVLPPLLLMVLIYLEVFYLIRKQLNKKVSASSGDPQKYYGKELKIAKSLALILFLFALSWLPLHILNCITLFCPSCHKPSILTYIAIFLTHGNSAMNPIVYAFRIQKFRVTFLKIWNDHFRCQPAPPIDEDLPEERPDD
How it was run: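 Membranes (40 µg/tube) from CHO cells stably expressing human A1 receptor were incubated with 2 nM [3H]R-PIA at 25 °C for 60 min in 50 mM Tris·HCl pH 7.4 containing 10 mM MgCl2. Nonspecific binding defined with 10 µM CPA. Terminated by filtration through GF/B filters.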

[4] = target: T4, Adenosine receptor A1 (Homo sapiens) (UniProt P30542); assay: Inhibition of [3H]R-PIA binding to human adenosine A1 receptor transfected in CHO cells at 10 uM
T4 sequence (whole entry): T3 sequence (P30542 whole entry)

[5] = target: T2, Adenosine receptor A2a; assay: Inhibition of [3H]CGS-21680 binding to human adenosine A2A receptor transfected in HEK293 cells at 10 uM

SMILES	Ki [1] [nM]	Ki [2] [nM]	Ki [3] [nM]	inhibition [4] [%]	inhibition [5] [%]
Cc1ccccc1CNc1nc(Cl)nc2c1ncn2[C@@H]1S[C@H](C(=O)N(C)C)[C@@H](O)[C@H]1O	632	–	–	0	22.5
O=C(NCc1cccc(Cl)c1)[C@H]1S[C@@H](n2cnc3c(NCc4cccc(I)c4)nc(Cl)nc32)[C@H](O)[C@@H]1O	308	–	1710	–	28
CNC(=O)[C@H]1S[C@@H](n2cnc3c(NC)nc(Cl)nc32)[C@H](O)[C@@H]1O	–	–	–	–	20
O=C(NCCC(c1ccccc1)c1ccccc1)[C@H]1S[C@@H](n2cnc3c(NCc4cccc(I)c4)nc(Cl)nc32)[C@H](O)[C@@H]1O	343	–	–	5	3
O=C([C@H]1S[C@@H](n2cnc3c(NCc4cccc(I)c4)nc(Cl)nc32)[C@H](O)[C@@H]1O)N1CCC(Cc2ccccc2)CC1	878	–	–	38	17
O=C([C@H]1S[C@@H](n2cnc3c(NC4CC4)nc(Cl)nc32)[C@H](O)[C@@H]1O)N1CCC(Cc2ccccc2)CC1	4020	–	–	32	33
Cc1ccccc1CNc1nc(Cl)nc2c1ncn2[C@@H]1S[C@H](C(=O)N2CCC(Cc3ccccc3)CC2)[C@@H](O)[C@H]1O	49200	–	–	26	15
O=C([C@H]1S[C@@H](n2cnc3c(NCc4cccc(I)c4)nc(Cl)nc32)[C@H](O)[C@@H]1O)N1CCN(c2ccc(F)cc2)CC1	1440	–	–	24	12
O=C(NCCc1ccccc1)[C@H]1S[C@@H](n2cnc3c(NCc4cccc(I)c4)nc(Cl)nc32)[C@H](O)[C@@H]1O	433	–	–	20	11
O=C([C@H]1S[C@@H](n2cnc3c(NC4CC4)nc(Cl)nc32)[C@H](O)[C@@H]1O)N1CCOCC1	4440	–	–	25	11
CNc1nc(Cl)nc2c1ncn2[C@@H]1S[C@H](C(=O)NCCC(c2ccccc2)c2ccccc2)[C@@H](O)[C@H]1O	415	–	–	20	15
Cc1ccccc1CNc1nc(Cl)nc2c1ncn2[C@@H]1S[C@H](C(=O)N2CCOCC2)[C@@H](O)[C@H]1O	7670	–	–	4	17
O=C(NCc1cccc(C(F)(F)F)c1)[C@H]1S[C@@H](n2cnc3c(NCc4cccc(I)c4)nc(Cl)nc32)[C@H](O)[C@@H]1O	354	–	–	0	11
CNc1nc(Cl)nc2c1ncn2[C@@H]1S[C@H](C(=O)N2CCN(c3ccc(F)cc3)CC2)[C@@H](O)[C@H]1O	2700	–	–	28	34
CNc1nc(Cl)nc2c1ncn2[C@@H]1S[C@H](C(=O)N2CCOCC2)[C@@H](O)[C@H]1O	3870	–	–	4	24
CNc1nc(Cl)nc2c1ncn2[C@@H]1S[C@H](C(=O)NCCc2cccc(F)c2)[C@@H](O)[C@H]1O	85.6	–	–	15	30
CNc1nc(Cl)nc2c1ncn2[C@@H]1S[C@H](C(=O)N(C)C)[C@@H](O)[C@H]1O	1500	–	–	10	12
CCNC(=O)[C@H]1S[C@@H](n2cnc3c(NC4CCCC4)nc(Cl)nc32)[C@H](O)[C@@H]1O	–	149	2	–	–
CC(C)CCNC(=O)[C@H]1S[C@@H](n2cnc3c(NCc4cccc(I)c4)nc(Cl)nc32)[C@H](O)[C@@H]1O	41.9	–	–	31	31
CNc1nc(Cl)nc2c1ncn2[C@@H]1S[C@H](C(=O)N2CCC(Cc3ccccc3)CC2)[C@@H](O)[C@H]1O	3500	–	–	10	6
O=C([C@H]1S[C@@H](n2cnc3c(NCc4cccc(I)c4)nc(Cl)nc32)[C@H](O)[C@@H]1O)N1CCOCC1	510	–	–	18	4

The remaining compounds from weak to strong by Ki [1], led by results:

Ki [1] [nM]	Ki [2] [nM]	Ki [3] [nM]	inhibition [4] [%]	inhibition [5] [%]	SMILES
29.7	3890	1980	–	–	Cc1ccccc1CNc1nc(Cl)nc2c1ncn2[C@@H]1S[C@H](C(=O)NCC2CC2)[C@@H](O)[C@H]1O
27.8	202	76.7	–	–	Cc1ccccc1CNc1nc(Cl)nc2c1ncn2[C@@H]1S[C@H](C(=O)NC2CC2)[C@@H](O)[C@H]1O
18.2	549	126	–	–	O=C(NC1CCC1)[C@H]1S[C@@H](n2cnc3c(NCc4cccc(I)c4)nc(Cl)nc32)[C@H](O)[C@@H]1O
17.4	–	–	67	41	CNc1nc(Cl)nc2c1ncn2[C@@H]1S[C@H](C(=O)NCc2cccc(F)c2)[C@@H](O)[C@H]1O
5.56	325	4.6	–	–	O=C(NC1CC1)[C@H]1S[C@@H](n2cnc3c(NC4CC4)nc(Cl)nc32)[C@H](O)[C@@H]1O
4.27	921	13.9	–	–	CNC(=O)[C@H]1S[C@@H](n2cnc3c(NC4CCCC4)nc(Cl)nc32)[C@H](O)[C@@H]1O
3.64	2220	1720	–	–	O=C(NCC1CC1)[C@H]1S[C@@H](n2cnc3c(NCc4cccc(I)c4)nc(Cl)nc32)[C@H](O)[C@@H]1O
2.96	326	92	–	–	O=C(NC1CC1)[C@H]1S[C@@H](n2cnc3c(NCc4cccc(I)c4)nc(Cl)nc32)[C@H](O)[C@@H]1O
2.82	2770	47.8	–	–	CNc1nc(Cl)nc2c1ncn2[C@@H]1S[C@H](C(=O)NC2CC2)[C@@H](O)[C@H]1O
2.5	429	75.8	–	–	CCNC(=O)[C@H]1S[C@@H](n2cnc3c(NCc4ccccc4C)nc(Cl)nc32)[C@H](O)[C@@H]1O
2.24	4890	37.3	–	–	CNC(=O)[C@H]1S[C@@H](n2cnc3c(NC4CC4)nc(Cl)nc32)[C@H](O)[C@@H]1O
2.18	1320	507	–	–	CNC(=O)[C@H]1S[C@@H](n2cnc3c(NCc4ccccc4C)nc(Cl)nc32)[C@H](O)[C@@H]1O
1.63	–	4070	–	14	CNc1nc(Cl)nc2c1ncn2[C@@H]1S[C@H](C(=O)NCCC(C)C)[C@@H](O)[C@H]1O
1.1	–	638	–	44	CNc1nc(Cl)nc2c1ncn2[C@@H]1S[C@H](C(=O)NCC2CC2)[C@@H](O)[C@H]1O
0.89	292	144	–	–	CCNC(=O)[C@H]1S[C@@H](n2cnc3c(NCc4cccc(I)c4)nc(Cl)nc32)[C@H](O)[C@@H]1O
0.67	604	3.2	–	–	CCNC(=O)[C@H]1S[C@@H](n2cnc3c(NC4CC4)nc(Cl)nc32)[C@H](O)[C@@H]1O
